Laboratory results published in ChEMBL document CHEMBL1126594, “Studies directed toward the design of orally active renin inhibitors. 1. Some factors influencing the absorption of small peptides” (J Med Chem, 1993).

What was measured:
[1] = Plasma level by the renin inhibition assay from samples taken at 10 minutes from portal circulation by administering 10 mg/kg intraduodenally to the rat
[2] = Plasma level by the renin inhibition assay from samples taken at 10 minutes from systemic circulation by administering 10 mg/kg intraduodenally to the rat
[3] = Plasma level by the renin inhibition assay from samples taken at 30 minutes from portal circulation by administering 10 mg/kg intraduodenally to the rat
[4] = Plasma level by the renin inhibition assay from samples taken at 30 minutes from systemic circulation by administering 10 mg/kg intraduodenally to the rat
Renin = molecular target: T1, Renin (Homo sapiens, UniProt P00797); assay: Inhibition of human plasma renin at pH 7.4; format: cell-free
T1 sequence (P00797 whole entry): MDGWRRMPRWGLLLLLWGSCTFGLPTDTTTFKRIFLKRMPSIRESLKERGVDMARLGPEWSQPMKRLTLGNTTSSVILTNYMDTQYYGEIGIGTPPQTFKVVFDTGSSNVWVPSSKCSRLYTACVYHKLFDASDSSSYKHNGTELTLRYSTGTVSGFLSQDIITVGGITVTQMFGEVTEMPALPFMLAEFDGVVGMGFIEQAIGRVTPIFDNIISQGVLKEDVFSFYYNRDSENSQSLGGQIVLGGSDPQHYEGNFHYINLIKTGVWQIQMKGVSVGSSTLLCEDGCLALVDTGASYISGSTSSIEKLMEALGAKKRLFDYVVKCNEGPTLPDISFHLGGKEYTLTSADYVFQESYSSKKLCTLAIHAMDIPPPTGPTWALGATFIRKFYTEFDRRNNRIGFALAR
How it was run: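 Human plasma renin, pH 7.4; IC50 determined by the previously described method.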

[5] = Partition coefficient (logD7.4); conditions: octanol/water, pH 7.4
[6] = Integrated area under the plasma drug level-time curve after intraduodenal administration at a dose 10 mg/kg from portal circulation in salt-depleted cynomolgus monkeys using HPLC assay; format: ADME, organism-based, Macaca fascicularis; design: dose 10 mg/kg, route intraduodenal; conditions: cynomolgus monkey
How it was run: (§1)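 Salt-depleted cynomolgus monkeys, anesthetized, n = 4; 10 mg/kg intraduodenal in ethanol/HCl (110 mol %) diluted with aqueous hydroxypropyl methylcellulose (25% ethanol final, 10 mg/mL). 5-h experiment, systemic and portal sampling. Plasma (0.40 mL) mixed with 10% Na2CO3, extracted with ethyl acetate, assayed by HPLC; recoveries 75-85%. AUC as ng h/mL; mean ± SEM.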

[7] = Integrated area under the plasma drug level-time curve after intraduodenal administration at a dose 10 mg/kg from systemic circulation in salt-depleted cynomolgus monkeys using HPLC assay; format: ADME, organism-based, Macaca fascicularis; design: dose 10 mg/kg, route intraduodenal; conditions: cynomolgus monkey; how it was run: as §1
[8] = Peak plasma drug level after intraduodenal administration at a dose 10 mg/kg from portal circulation in salt-depleted cynomolgus monkeys using HPLC assay; format: ADME, organism-based, Macaca fascicularis; design: dose 10 mg/kg, route intraduodenal; conditions: cynomolgus monkey, read-out: Activity; how it was run: as §1
[9] = Peak plasma drug level after intraduodenal administration at a dose 10 mg/kg from systemic circulation in salt-depleted cynomolgus monkeys using HPLC assay; format: ADME, organism-based, Macaca fascicularis; design: dose 10 mg/kg, route intraduodenal; conditions: cynomolgus monkey, read-out: Activity; how it was run: as §1

Row | SMILES | concentration at 10 min [1] [ng/mL] | concentration at 10 min [2] [ng/mL] | concentration at 0.5 h [3] [ng/mL] | concentration at 0.5 h [4] [ng/mL] | IC50 (Renin) [nM] | logD [5] | AUC [6] [ng·h/mL] | AUC [7] [ng·h/mL] | Cmax [8] [ng/mL] | Cmax [9] [ng/mL]
1 | CC(C)C[C@H](O)[C@H](O)[C@H](CC1CCCCC1)NC(=O)[C@H](Cc1c[nH]cn1)NC(=O)[C@@H](CC(=O)N1CCN(C)CC1)Cc1ccccc1 | 67 | 63 | 30 | 40 | 5.4 | 1.66 |  |  |  | 
2 | CCN1C[C@@H]([C@H](O)[C@H](CC2CCCCC2)NC(=O)[C@H](Cc2c[nH]cn2)NC(=O)[C@H](Cc2ccc(OC)cc2)NC(=O)CC(C)(C)N)OC1=O | 140 | 93 | 250 | 110 | 17 |  |  |  |  | 
3 | COc1ccc(C[C@H](NC(=O)N2CCN(C)CC2)C(=O)N[C@@H](Cc2cscn2)C(=O)N[C@@H](CC2CCCCC2)[C@@H](O)[C@@H](O)CC(C)C)cc1 |  |  |  |  | 120 |  |  |  |  | 
4 | COc1ccc(C[C@H](NC(=O)C2CCN(C)CC2)C(=O)N[C@@H](Cc2cscn2)C(=O)N[C@@H](CC2CCCCC2)[C@@H](O)[C@@H](O)CC(C)C)cc1 | 1200 | 160 | 770 | 90 | 170 | 3.03 |  |  |  | 
5 | CON(C)C[C@H](NC(=O)[C@@H](CC(=O)N1CCOCC1)Cc1ccccc1)C(=O)N[C@@H](CC1CCCCC1)[C@@H](O)[C@@H](O)CC(C)C | 3500 | 340 | 1400 | 170 | 88 | > 4.6 |  |  |  | 
6 | CC(C)C[C@H](O)[C@H](O)[C@H](CC1CCCCC1)NC(=O)[C@H](CN(C)C)NC(=O)[C@@H](CC(=O)N1CCOCC1)Cc1ccccc1 |  |  |  |  | 210 |  |  |  |  | 
7 | CC(C)C[C@H](O)[C@H](O)[C@H](CC1CCCCC1)NC(=O)[C@H](Cn1ccnc1)NC(=O)[C@@H](CC(=O)N1CCOCC1)Cc1ccccc1 |  |  |  |  | 93 | 3.79 |  |  |  | 
8 | COc1ccc(C[C@H](NC(=O)CC(C)(C)N)C(=O)N[C@@H](Cc2cnc[nH]2)C(=O)N[C@@H](CC2CCCCC2)[C@@H](O)[C@@H](O)CC(C)C)cc1 | 1100 | 170 | 540 | 82 |  |  |  |  |  | 
9 | CC(C)C[C@H](O)[C@H](O)[C@H](CC1CCCCC1)NC(=O)[C@H](Cc1c[nH]cn1)NC(=O)[C@@H](CC(=O)N1CCOCC1)Cc1ccccc1 | 190 | 13 | 170 | 11 | 1.6 | 3.51 |  |  |  | 
10 | CC(C)C[C@H](O)[C@H](O)[C@H](CC1CCCCC1)NC(=O)[C@H](Cn1cccn1)NC(=O)[C@@H](CC(=O)N1CCN(C)CC1)Cc1ccccc1 | 2000 | 86 | 2300 | 140 | 18 | 4.39 |  |  |  | 
11 | CC(C)C[C@H](O)[C@H](O)[C@H](CC1CCCCC1)NC(=O)[C@H](CN=[N+]=[N-])NC(=O)[C@@H](CC(=O)N1CCOCC1)Cc1ccccc1 |  |  |  |  | 11 | 4.1 |  |  |  | 
12 | CC(C)C[C@H](O)[C@H](O)[C@H](CC1CCCCC1)NC(=O)[C@H](Cc1cn(C)cn1)NC(=O)[C@@H](CC(=O)N1CCOCC1)Cc1ccccc1 | 4900 | 470 | 3300 | 320 | 110 | 3.71 |  |  |  | 
13 | CCN1C[C@@H]([C@H](O)[C@H](CC2CCCCC2)NC(=O)[C@H](Cc2cc[nH]n2)NC(=O)[C@@H](CC(=O)N2CCOCC2)Cc2ccccc2)OC1=O | 28 | 7 | 58 | 7 |  | 2.49 |  |  |  | 
14 | COc1ccc(C[C@H](NC(=O)CC(C)(C)N)C(=O)N[C@@H](Cc2cccs2)C(=O)N[C@@H](CC2CCCCC2)[C@@H](O)[C@@H](O)CC(C)C)cc1 | 23 | 9 | 23 | 6 | 85 |  |  |  |  | 
15 | CCCC[C@H](NC(=O)[C@@H](CC(=O)N1CCN(C)CC1)Cc1ccccc1)C(=O)N[C@@H](CC1CCCCC1)[C@@H](O)[C@@H](O)CC(C)C | 3200 | 260 | 4600 | 650 | 25 | > 4.5 |  |  |  | 
16 | CCN1C[C@@H]([C@H](O)[C@H](CC2CCCCC2)NC(=O)[C@H](Cc2cscn2)NC(=O)[C@@H](CC(=O)N2CCOCC2)Cc2ccccc2)OC1=O | 1900 | 320 | 1100 | 300 |  | 2.83 | 3800 | 770 | 3200 | 360
17 | COc1ccc(C[C@H](NC(=O)CC(C)(C)N)C(=O)N[C@@H](Cc2cscn2)C(=O)N[C@@H](CC2CCCCC2)[C@@H](O)[C@@H](O)CC(C)C)cc1 | 93 | 17 | 53 | 13 | 33 |  |  |  |  | 
18 | CCN1C[C@@H]([C@H](O)[C@H](CC2CCCCC2)NC(=O)[C@H](Cc2cccs2)NC(=O)[C@H](Cc2ccc(OC)cc2)NC(=O)CC(C)(C)N)OC1=O | 13 | 16 | 45 | 32 | 69 |  |  |  |  | 
19 | CCN1C[C@@H]([C@H](O)[C@H](CC2CCCCC2)NC(=O)[C@H](Cc2cscn2)NC(=O)[C@H](Cc2ccc(OC)cc2)NC(=O)CC(C)(C)N)OC1=O | 880 | 83 | 240 | 24 | 39 |  |  |  |  | 
20 | CC(C)C[C@H](NC(=O)[C@@H](CC(=O)N1CCN(C)CC1)Cc1ccccc1)C(=O)N[C@@H](CC1CCCCC1)[C@@H](O)[C@@H](O)CC(C)C | 880 | 380 | 1200 | 620 | 37 |  |  |  |  | 
21 | CCN1C[C@@H]([C@H](O)[C@H](CC2CCCCC2)NC(=O)[C@H](Cc2cnc[nH]2)NC(=O)[C@@H](CC(=O)N2CCOCC2)Cc2ccccc2)OC1=O | 280 | 55 | 390 | 34 |  |  |  |  |  | 
22 | CC(C)C[C@H](O)[C@H](O)[C@H](CC1CCCCC1)NC(=O)[C@H](Cc1cscn1)NC(=O)[C@H](Cc1ccccc1)N1CCOCC1 | 2600 | 420 | 3300 | 890 | 1600 |  |  |  |  | 
23 | CC(C)C[C@H](O)[C@H](O)[C@H](CC1CCCCC1)NC(=O)[C@H](Cc1cscn1)NC(=O)[C@@H](CC(=O)CN1CCOCC1)Cc1ccccc1 | 2500 | 190 | 1800 | 380 | 25 | 3.91 |  |  |  | 
24 | CC(C)C[C@H](O)[C@H](O)[C@H](CC1CCCCC1)NC(=O)[C@H](Cc1cscn1)NC(=O)[C@@H](CC(=O)N1CCN(C)CC1)Cc1ccccc1 |  |  |  |  | 18 |  |  |  |  | 
25 | CC(C)C[C@H](O)[C@H](O)[C@H](CC1CCCCC1)NC(=O)[C@H](Cc1ccn[nH]1)NC(=O)[C@@H](CC(=O)N1CCN(C)CC1)Cc1ccccc1 | 53 | 21 | 27 | 22 | 2.8 | 4.02 |  |  |  | 
26 | CC(C)C[C@H](O)[C@H](O)[C@H](CC1CCCCC1)NC(=O)[C@H](Cc1cccs1)NC(=O)[C@@H](CC(=O)N1CCN(C)CC1)Cc1ccccc1 |  |  |  |  | 110 |  |  |  |  | 
27 | CC(C)C[C@H](O)[C@H](O)[C@H](CC1CCCCC1)NC(=O)[C@H](Cc1ccn[nH]1)NC(=O)[C@@H](CC(=O)N1CCOCC1)Cc1ccccc1 |  |  |  |  | 3.5 |  |  |  |  | 
